Data published in ChEMBL document CHEMBL1137725, “11C-labelled PIB analogues as potential tracer agents for in vivo imaging of amyloid beta in Alzheimer's disease” (Eur J Med Chem, 2009).
pKi: −log10 of the molar value. Activity calls are given as the source filed them. No cut-off for these calls is given here.

Tests used:
Kidney [1] = experiment: Biodistribution in NMRI mouse kidney at 37 MBq/mL, iv after 60 mins postinjection assessed per gram of tissue by gamma counting; assay type: ADME, organism-based; conditions: in vivo, 1 h
How it was run: (§1)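 Normal mice given the 11C tracer i.v.; killed by decapitation at 2 or 60 min p.i. (n = 4 per time point). Blood collected in tared tube and weighed; organs dissected and weighed, then gamma-counted. Counts background-corrected and expressed as %ID per organ or %ID/g tissue.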

Blood [2] = experiment: Biodistribution in NMRI mouse blood at 37 MBq/mL, iv after 60 mins postinjection by gamma counting; assay type: ADME, organism-based; conditions: in vivo, 1 h; how it was run: as §1
[3] = Biodistribution in NMRI mouse urine at 37 MBq/mL, iv after 60 mins postinjection by gamma counting; assay type: ADME, organism-based; conditions: in vivo, 1 h; how it was run: as §1
Kidney [4] = experiment: Biodistribution in NMRI mouse kidney at 37 MBq/mL, iv after 2 mins postinjection by gamma counting; assay type: ADME, organism-based; conditions: in vivo; how it was run: as §1
Cerebellum [5] = experiment: Biodistribution in NMRI mouse cerebellum at 37 MBq/mL, iv after 60 mins postinjection by gamma counting; assay type: ADME, organism-based; conditions: in vivo, 1 h; how it was run: as §1
Liver [6] = experiment: Biodistribution in NMRI mouse liver at 37 MBq/mL, iv after 2 mins postinjection assessed per gram of tissue by gamma counting; assay type: ADME, organism-based; conditions: in vivo; how it was run: as §1
Liver [7] = experiment: Biodistribution in NMRI mouse liver at 37 MBq/mL, iv after 60 mins postinjection by gamma counting; assay type: ADME, organism-based; conditions: in vivo, 1 h; how it was run: as §1
Liver [8] = experiment: Biodistribution in NMRI mouse liver at 37 MBq/mL, iv after 2 mins postinjection by gamma counting; assay type: ADME, organism-based; conditions: in vivo; how it was run: as §1
Liver [9] = experiment: Biodistribution in NMRI mouse liver at 37 MBq/mL, iv after 60 mins postinjection assessed per gram of tissue by gamma counting; assay type: ADME, organism-based; conditions: in vivo, 1 h; how it was run: as §1
[10] = Biodistribution in NMRI mouse cerebrum at 37 MBq/mL, iv after 60 mins postinjection assessed per gram of tissue by gamma counting; assay type: ADME, organism-based; conditions: in vivo, 1 h; how it was run: as §1
Cerebellum [11] = experiment: Biodistribution in NMRI mouse cerebellum at 37 MBq/mL, iv after 2 mins postinjection by gamma counting; assay type: ADME, organism-based; conditions: in vivo; how it was run: as §1
[12] = Biodistribution in NMRI mouse cerebrum at 37 MBq/mL, iv after 2 mins postinjection assessed per gram of tissue by gamma counting; assay type: ADME, organism-based; conditions: in vivo; how it was run: as §1
[13] = Biodistribution in NMRI mouse cerebrum at 37 MBq/mL, iv after 2 mins postinjection by gamma counting; assay type: ADME, organism-based; conditions: in vivo; how it was run: as §1
Blood [14] = experiment: Blood clearance in NMRI mouse assessed ratio of %ID in blood after 2 mins to %ID in blood after 60 mins at 37 MBq/mL, iv; assay type: ADME, tissue-based
How it was run: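 Normal mice given i.v. 11C tracer; blood collected at 2 and 60 min p.i. (n = 4 per time point), weighed and gamma-counted. Clearance expressed as the ratio of %ID/g blood at 2 min to %ID/g blood at 60 min.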

Blood [15] = experiment: Biodistribution in NMRI mouse blood at 37 MBq/mL, iv after 60 mins postinjection assessed per gram of tissue by gamma counting; assay type: ADME, organism-based; conditions: in vivo, 1 h; how it was run: as §1
Cerebellum [16] = experiment: Biodistribution in NMRI mouse cerebellum at 37 MBq/mL, iv after 60 mins postinjection assessed per gram of tissue by gamma counting; assay type: ADME, organism-based; conditions: in vivo, 1 h; how it was run: as §1
Blood [17] = experiment: Biodistribution in NMRI mouse blood at 37 MBq/mL, iv after 2 mins postinjection by gamma counting; assay type: ADME, organism-based; conditions: in vivo; how it was run: as §1
Cerebellum [18] = experiment: Biodistribution in NMRI mouse cerebellum at 37 MBq/mL, iv after 2 mins postinjection assessed per gram of tissue by gamma counting; assay type: ADME, organism-based; conditions: in vivo; how it was run: as §1
Blood [19] = experiment: Biodistribution in NMRI mouse blood at 37 MBq/mL, iv after 2 mins postinjection assessed per gram of tissue by gamma counting; assay type: ADME, organism-based; conditions: in vivo; how it was run: as §1
Kidney [20] = experiment: Biodistribution in NMRI mouse kidney at 37 MBq/mL, iv after 2 mins postinjection assessed per gram of tissue by gamma counting; assay type: ADME, organism-based; conditions: in vivo; how it was run: as §1
[21] = Partition coefficient, log P in Octanol and 0.025 M phosphate buffer at pH7.4 by gamma counter; assay type: physicochemical; conditions: octanol/0.025 M phosphate buffer, pH 7.4
How it was run: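 HPLC-purified 11C tracer added to 1-octanol and 2 ml 0.025 M phosphate buffer pH 7.4. Vortexed 3 min at room temperature, centrifuged 2700 g for 10 min. Aliquots of each phase weighed and gamma-counted; P = (cpm/ml octanol)/(cpm/ml buffer). Triplicate.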

Intestine [22] = experiment: Biodistribution in NMRI mouse intestine at 37 MBq/mL, iv after 2 mins postinjection by gamma counting; assay type: ADME, organism-based; conditions: in vivo; how it was run: as §1
[23] = Biodistribution in NMRI mouse cerebrum at 37 MBq/mL, iv after 60 mins postinjection by gamma counting; assay type: ADME, organism-based; conditions: in vivo, 1 h; how it was run: as §1
Kidney [24] = experiment: Biodistribution in NMRI mouse kidney at 37 MBq/mL, iv after 60 mins postinjection by gamma counting; assay type: ADME, organism-based; conditions: in vivo, 1 h; how it was run: as §1
Intestine [25] = experiment: Biodistribution in NMRI mouse intestine at 37 MBq/mL, iv after 60 mins postinjection by gamma counting; assay type: ADME, organism-based; conditions: in vivo, 1 h; how it was run: as §1
[26] = Biodistribution in NMRI mouse urine at 37 MBq/mL, iv after 2 mins postinjection by gamma counting; assay type: ADME, organism-based; conditions: in vivo; how it was run: as §1
[27] = molecular target: T1, Amyloid-beta precursor protein (Homo sapiens, UniProt P05067); experiment: Binding affinity to beta-amyloid plaques in subiculum of transgenic mouse overexpressing human APP at 1 uM by fluorescence microscopy; assay type: tissue-based
How it was run: (§2)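 Paraffin 8 µm sagittal sections of transgenic APP (London mutation) mouse brain or post-mortem human AD brain; xylol and graded-ethanol deparaffinization, then 1 h incubation with cold compound; tap-water rinse, Mowiol-DABCO mounting. Fluorescence microscopy with UV filter set (excitation 355–425 nm, emission 470 nm longpass). Neighbouring sections immunostained with pan Aβ or AβN25 antibody to check co-localization.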

[28] = molecular target: T1, Amyloid-beta precursor protein; experiment: Displacement of [125I]IMPY from beta-amyloid plaques in brain homogenate of patient with Alzheimer's disease by gamma counting; assay type: tissue-based
How it was run: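 Gray-matter homogenates of post-mortem AD cortex in PBS pH 7.4, about 100 mg wet tissue/ml. Incubated 2 h at 37 °C, then GF/B vacuum filtration, two PBS washes, gamma counting. Ki from non-linear regression using Ki = IC50/(1+L/Kd).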

[29] = molecular target: T1, Amyloid-beta precursor protein; experiment: Binding affinity to vascular beta-amyloid plaques in vibratome section of transgenic mouse cortex overexpressing human APP at 1 uM by fluorescence microscopy
How it was run: (§3)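 Vibratome sections of transgenic APP (London mutation) mouse brain cortex incubated with cold compound. Fluorescence microscopy with UV filter set (excitation 355–425 nm, emission 470 nm longpass). For co-localization, one section was incubated first with AβN25 antibody and then with compound.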

[30] = molecular target: T1, Amyloid-beta precursor protein; experiment: Binding affinity to beta-amyloid plaques in cortex of patient with Alzheimer's disease at 1 uM by fluorescence microscopy; how it was run: as §2
[31] = molecular target: T1, Amyloid-beta precursor protein; experiment: Binding affinity to vascular beta-amyloid plaques in vibratome section of transgenic mouse overexpressing human APP at 0.1 uM by fluorescence microscopy; conditions: 1 uM, in the assay text read “at 1 uM” for “at 0.1 uM”; how it was run: as §3
[32] = molecular target: T1, Amyloid-beta precursor protein; experiment: Binding affinity to fibrillar beta-amyloid plaques in cortex of patient with Alzheimer's disease at 1 uM by fluorescence microscopy; how it was run: as §2
[33] = Biodistribution in NMRI mouse hepatobiliary system at 37 MBq/mL, iv after 60 mins postinjection by gamma counting; assay type: ADME, organism-based; conditions: in vivo, 1 h; how it was run: as §1
[34] = molecular target: T1, Amyloid-beta precursor protein; experiment: Binding affinity to core beta-amyloid plaques in vibratome section of transgenic mouse overexpressing human APP at 1 uM by fluorescence microscopy; how it was run: as §3

T1 sequence (P05067 whole entry): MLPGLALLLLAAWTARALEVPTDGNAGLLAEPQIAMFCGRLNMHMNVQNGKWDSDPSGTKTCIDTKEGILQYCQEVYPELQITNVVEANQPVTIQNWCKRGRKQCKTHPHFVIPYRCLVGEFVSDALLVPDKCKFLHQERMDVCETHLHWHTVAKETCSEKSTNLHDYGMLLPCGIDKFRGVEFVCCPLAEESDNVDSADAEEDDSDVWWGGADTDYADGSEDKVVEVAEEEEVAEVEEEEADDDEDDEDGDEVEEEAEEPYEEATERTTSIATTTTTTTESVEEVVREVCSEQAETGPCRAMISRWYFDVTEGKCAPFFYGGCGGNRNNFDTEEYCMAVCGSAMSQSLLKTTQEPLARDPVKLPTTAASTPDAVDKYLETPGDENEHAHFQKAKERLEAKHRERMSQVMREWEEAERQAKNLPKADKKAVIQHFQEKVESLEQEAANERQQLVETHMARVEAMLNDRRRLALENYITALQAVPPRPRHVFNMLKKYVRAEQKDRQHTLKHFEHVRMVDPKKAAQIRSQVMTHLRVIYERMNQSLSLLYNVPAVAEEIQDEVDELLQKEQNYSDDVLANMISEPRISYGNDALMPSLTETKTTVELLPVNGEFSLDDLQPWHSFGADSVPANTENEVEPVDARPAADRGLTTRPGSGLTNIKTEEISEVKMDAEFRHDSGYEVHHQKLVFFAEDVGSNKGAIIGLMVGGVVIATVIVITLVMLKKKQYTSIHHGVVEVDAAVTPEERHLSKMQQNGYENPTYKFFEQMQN

SMILES | Drug uptake (Kidney [1]) [% ID/g] | Drug uptake (Blood [2]) [%ID] | Drug uptake [3] [%ID] | Drug uptake (Kidney [4]) [%ID] | Drug uptake (Cerebellum [5]) [%ID] | Drug uptake (Liver [6]) [% ID/g] | Drug uptake (Liver [7]) [%ID] | Drug uptake (Liver [8]) [%ID] | Drug uptake (Liver [9]) [% ID/g] | Drug uptake [10] [% ID/g] | Drug uptake (Cerebellum [11]) [%ID] | Drug uptake [12] [% ID/g] | Drug uptake [13] [%ID] | Drug uptake (Blood [15]) [% ID/g] | Drug uptake (Cerebellum [16]) [% ID/g] | Drug uptake (Blood [17]) [%ID] | Drug uptake (Cerebellum [18]) [% ID/g] | Drug uptake (Blood [19]) [% ID/g] | Drug uptake (Kidney [20]) [% ID/g] | Drug uptake (Intestine [22]) [%ID] | further results
[11CH3]Nc1ccc(-c2nc3cccc(O)c3s2)cc1 | 4.8 | 1.2 | 24.8 | 9 | 0.01 | 14.5 | 7.1 | 27.8 | 4 | 0.16 | 0.22 | 2.6 | 0.83 | 0.57 | 0.1 | 9.8 | 2.8 | 4.6 | 16.9 | 9.4 | Ratio (Blood [14]): 12; logD [21]: 2.45; Drug uptake [23]: 0.05 %ID; Drug uptake (Kidney [24]): 2.5 %ID; Drug uptake (Intestine [25]): 54.7 %ID; Drug uptake [26]: 0.58 %ID
CNc1ccc(-c2nc3cccc(O)c3s2)cc1 | – | – | – | – | – | – | – | – | – | – | – | – | – | – | – | – | – | – | – | – | Activity [27]: Active; pKi [28]: 7.95; Activity [29]: Active; Activity [30]: Active; Activity [31]: Active; Activity [32]: Active
[11CH3]Nc1ccc(-c2nc3c(O)cccc3s2)cc1 | 1.2 | 2.3 | 22.7 | 10.6 | 0 | 11.1 | 6.4 | 21.2 | 3.7 | 0.3 | 0.2 | 3.8 | 1.2 | 1 | 0.6 | 13.8 | 2.7 | 6.5 | 19.4 | 12 | Ratio (Blood [14]): 6; Drug uptake [33]: 59 %ID; logD [21]: 3.18; Drug uptake [23]: 0.1 %ID; Drug uptake (Kidney [24]): 0.6 %ID; Drug uptake (Intestine [25]): 52.3 %ID; Drug uptake [26]: 0.2 %ID
CNc1ccc(-c2nc3c(O)cccc3s2)cc1 | – | – | – | – | – | – | – | – | – | – | – | – | – | – | – | – | – | – | – | – | Activity [27]: Active; pKi [28]: 7.73; Activity [30]: Active; Activity [32]: Active
CNc1ccc(-c2nc3cc(O)ccc3s2)cc1 | – | – | – | – | – | – | – | – | – | – | – | – | – | – | – | – | – | – | – | – | Activity [34]: Active; Activity [27]: Active; pKi [28]: 7.94; Activity [29]: Active; Activity [30]: Active; Activity [31]: Active; Activity [32]: Active

Second part, led by results:

Drug uptake (Kidney [1]) [% ID/g] | Drug uptake (Blood [2]) [%ID] | Drug uptake [3] [%ID] | Drug uptake (Kidney [4]) [%ID] | Drug uptake (Cerebellum [5]) [%ID] | Drug uptake (Liver [6]) [% ID/g] | Drug uptake (Liver [7]) [%ID] | Drug uptake (Liver [8]) [%ID] | Drug uptake (Liver [9]) [% ID/g] | Drug uptake [10] [% ID/g] | Drug uptake (Cerebellum [11]) [%ID] | Drug uptake [12] [% ID/g] | Drug uptake [13] [%ID] | Drug uptake (Blood [15]) [% ID/g] | Drug uptake (Cerebellum [16]) [% ID/g] | Drug uptake (Blood [17]) [%ID] | Drug uptake (Cerebellum [18]) [% ID/g] | Drug uptake (Blood [19]) [% ID/g] | Drug uptake (Kidney [20]) [% ID/g] | Drug uptake (Intestine [22]) [%ID] | SMILES | further results
1.2 | 0.5 | 14.6 | 8.1 | 0.01 | 12.1 | 4.2 | 25.8 | 2.2 | 0.09 | 0.57 | 4.3 | 1.3 | 0.21 | 0.08 | 6 | 4.4 | 2.5 | 14.2 | 12.9 | [11CH3]Nc1ccc(-c2nc3cc(O)ccc3s2)cc1 | Drug uptake [33]: 78 %ID; logD [21]: 2.48; Drug uptake [23]: 0.03 %ID; Drug uptake (Kidney [24]): 0.7 %ID; Drug uptake (Intestine [25]): 73.7 %ID; Drug uptake [26]: 0.35 %ID
9.1 | 2.7 | 24.4 | 10.3 | 0 | 7.9 | 9.8 | 15.6 | 5 | 0.6 | 0.2 | 3.6 | 1.1 | 1.1 | 0.3 | 7.9 | 1.6 | 3.1 | 19.9 | 12 | CNc1ccc(-c2nc3ccc(O)cc3s2)cc1 [PITTSBURGH COMPOUND B UNLABELLED] | Drug uptake [23]: 0.2 %ID; Drug uptake (Kidney [24]): 4.8 %ID; Drug uptake (Intestine [25]): 42.5 %ID; Drug uptake [26]: 0.2 %ID
